The values that follow come from PubChem BioAssay AID493227 (Broad Institute, 2011).

SMILES strings stand for the structures. Values joined by “and” are separate entries in the source; they are usually repeats but may differ in a detail not shown here. Identical values can stand only once. Active and inactive are the calls of the source.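 Rule for the calls: active = fitted curve reaches 40% activation at a dose no higher than the top dose validly tested; inconclusive = flat curve between 30 and 70% activation, or poor fit; inactive = the rest, including signal moving against the expected rise.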

System in the first test: not listed separately
In words: HRE-luciferase activation in U2OS cells, dose response, cell-based, luminescence, U2OS HRE-luc, dry powder, set 8 (AID 493227). The note with it: U2OS HRE-luciferase reporter, luminescence, HIF activation; at 38 µM (top of the series). In a few lines:
(§1)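 System: human U2OS osteosarcoma cells stably carrying 3×HRE-luciferase reporter; buffer or medium: phenol red-free DMEM with 10% FBS, no hygromycin; doses: 8-point series in 3-fold steps; times: 24 h plating, 24 h compound treatment; technique: Steady-Glo luminescence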
`O=C(Nc1cn2ccccc2n1)c1cc(-c2ccccc2)on1`: the activation is -5.39% (inactive). As to `O=C(Nc1ccc2ccccc2n1)c1cc(-c2ccccc2)on1`, the activation was -20.3% (inactive).

Consider `O=C(c1cc(-c2ccccc2)on1)N1CCc2cccnc21`, for which the activation is -1.93% (inactive). For `O=C(Nc1nnc(-c2ccccc2)s1)c1cc(-c2ccccc2)on1`, the activation was 6.25% (inactive). The same measure, in the same setting: to `Cn1c(-c2ccccc2)cnc1NC(=O)c1cc(-c2ccccc2)on1` belongs 8.45% (inactive); to `O=C(Nc1ncc(-c2ccccc2)o1)c1cc(-c2ccccc2)on1`, -20.6% (inactive); to `Cc1ccccc1CNC(=O)c1cc(-c2ccccc2)on1`, 17.1% (inactive). Same read-out and setting: to `O=C(c1cc(-c2ccccc2)on1)N1CCC(CO)CC1` belongs -18% (inactive).

`O=C(Nc1cnc2ccccc2c1)c1cc(-c2ccccc2)on1`: the activation was 22.1% (inactive).

With `O=C(Nc1nc(-c2ccccc2)cs1)c1cc(-c2ccccc2)on1`, the activation is -11.1% (inactive).

As for `O=C(NC1CCc2ccccc2C1)c1cc(-c2ccccc2)on1` (stereo not drawn), the activation was -11.6% (inactive). In the case of `c1ccc(-c2nnc(-c3ccccn3)nc2N2CCC(C3CCCCC3)C2)cc1` (stereo not drawn), the activation is 2190% (inactive).

With `Cn1c(NC(=O)c2cc(-c3ccccc3)on2)nc2ccccc21`, the activation is 5.66% (inactive). As for `Cc1ccc(NC(=O)c2cc(-c3ccccc3)on2)cn1`, the activation is -3.16% (inactive).

Consider `O=C(c1cc(-c2ccccc2)on1)N1CCC(N2CCOCC2)CC1`, for which the activation was -9.31% (inactive). The same measure, in the same setting: to `O=C(Nc1nc2ccccc2s1)c1cc(-c2ccccc2)on1` belongs 9.05% (inactive); to `Oc1ccc(CN2CCc3ccccc3C2)c2cccnc12`, 99.2% (inactive); to `O=C(NCC1CCCCC1)c1cc(-c2ccccc2)on1`, 15.7% (inactive). On the same count and under the same terms, to `O=C(c1cc(-c2ccccc2)on1)N1CCC(N2CCCC2)CC1` belongs -2.94% (inactive); to `O=C(Nc1ncc2ccccc2n1)c1cc(-c2ccccc2)on1`, 8.54% (inactive). On the same count and under the same terms, next, `O=C(c1cc(-c2ccccc2)on1)N1CCN(c2ccncc2)CC1`: -11.8% (inactive); `CN1CCN(C(=O)c2cc(-c3ccccc3)on2)CC1`: -33.9% (inactive); `Cc1ccc(CNC(=O)c2cc(-c3ccccc3)on2)cc1`: -27% (inactive).

The subject of a further test is U2OS HRE-luciferase reporter, luminescence, HIF activation. Described as above.
Settings: not given
In a few lines:
as §1
For `Cc1cccc(CNc2nc(-c3ccccn3)nnc2-c2ccccc2)c1`, the AC40 is 2.09 µM. Still for that read-out and setting: to `CC(Nc1nc(-c2ccccn2)nnc1-c1ccccc1)c1ccccc1` (stereo not drawn) belongs 0.875 µM; to `CC(C)(C)CCNC(=O)c1cc(-c2ccccc2)on1`, 5.03 µM.

On to `CC(C)(C)CCNc1nc(-c2ccccn2)nnc1-c1ccccc1`, for which the AC40 is 1.41 µM and 0.785 µM. Still for that read-out and setting: to `c1ccc(-c2nnc(-c3ccccn3)nc2Nc2cnc3ccccc3n2)cc1` belongs 3.83 µM; to `O=C(NCCN1CCCCC1)c1cc(-c2ccccc2)on1`, > 38 µM (inactive). On the same count and under the same terms, to `c1ccc(-c2nnc(-c3ccccn3)nc2N2CCC(c3ccccc3)C2)cc1` (stereo not drawn) belongs 0.509 µM; to `c1ccc(-c2nnc(-c3ccccn3)nc2NCCN2CCOCC2)cc1`, 1.96 µM; to `c1ccc(-c2nnc(Nc3nc(-c4ccccn4)nnc3-c3ccccc3)s2)cc1`, 0.582 µM. The same measure, in the same setting: next, `Cc1ccc(CNc2nc(-c3ccccn3)nnc2-c2ccccc2)cc1C`: 0.364 µM; `c1ccc(-c2nnc(-c3ccccn3)nc2NCC2CCOCC2)cc1`: 5.01 µM; `C=CCNc1nc(-c2ccccn2)nnc1-c1ccccc1`: 1.3 µM. With `O=C(NC1Cc2ccccc2C1)c1cc(-c2ccccc2)on1`, the AC40 is > 38 µM (inactive).

As to `CN(C)c1nc(-c2ccccn2)nnc1-c1ccccc1`, the AC40 is 6.62 µM.

Take `CN(C)CCNC(=O)c1cc(-c2ccccc2)on1`: the AC40 was > 38 µM (inactive). Turning to `c1ccc(-c2nnc(-c3ccccn3)nc2N2CCC(N3CCOCC3)CC2)cc1`, the AC40 is 2.18 µM. The same measure, in the same setting: to `Cc1cccc(CNC(=O)c2cc(-c3ccccc3)on2)c1` belongs > 38 µM (inactive); to `Oc1ccc(CN2CCC(Cc3ccccc3)CC2)c2cccnc12`, 11.1 µM. For the compound `c1ccc(-c2ccc(CNc3nc(-c4ccccn4)nnc3-c3ccccc3)cc2)cc1`, the AC40 was 0.379 µM.

With `Oc1ccc(CNC2Cc3ccccc3C2)c2cccnc12`, the AC40 is 8.12 µM. Still for that read-out and setting: to `c1ccc(-c2cccc(CNc3nc(-c4ccccn4)nnc3-c3ccccc3)c2)cc1` belongs 0.06 µM. Same read-out and setting: next, `c1ccc(-c2nnc(-c3ccccn3)nc2Nc2nc3ccccc3s2)cc1`: 2.87 µM; `c1ccc(-c2cnc(Nc3nc(-c4ccccn4)nnc3-c3ccccc3)s2)cc1`: 10.7 µM; `Cc1ccc(CNc2nc(-c3ccccn3)nnc2-c2ccccc2)cc1`: 1.28 µM. For the compound `CN1CCN(c2nc(-c3ccccn3)nnc2-c2ccccc2)CC1`, the AC40 was 3.01 µM. For the compound `Cc1ccc(Nc2nc(-c3ccccn3)nnc2-c2ccccc2)cn1`, the AC40 was 3.28 µM. The same measure, in the same setting: next, `O=C(NCCCCO)c1cc(-c2ccccc2)on1`: 1.65 µM; `C[C@@H](Nc1nc(-c2ccccn2)nnc1-c1ccccc1)C1CCCCC1`: 1.88 µM; `O=C(NCC1CC1)c1cc(-c2ccccc2)on1`: 1.5 µM. On the same count and under the same terms, next, `CC(C)(C)c1ccc(CNc2nc(-c3ccccn3)nnc2-c2ccccc2)cc1`: 0.393 µM; `COc1ccc(CNc2nc(-c3ccccn3)nnc2-c2ccccc2)cc1`: 0.782 µM. The same measure, in the same setting: next, `c1ccc(CCNc2nc(-c3ccccn3)nnc2-c2ccccc2)cc1`: 1.35 µM. Take `COc1ccccc1N1CCN(Cc2ccc(O)c3ncccc23)CC1`: the AC40 was 11.8 µM. On to `Oc1ccc(CNC2CCc3ccccc32)c2cccnc12` (stereo not drawn), for which the AC40 is 13.9 µM. Same read-out and setting: to `c1ccc(-c2nnc(-c3ccccn3)nc2NCCCN2CCOCC2)cc1` belongs 3.61 µM; to `c1ccc(-c2csc(Nc3nc(-c4ccccn4)nnc3-c3ccccc3)n2)cc1`, 13.9 µM; to `c1ccc(-c2nnc(-c3ccccn3)nc2NCc2cccnc2)cc1`, 3.73 µM. On the same count and under the same terms, next, `O=C(NCCCN1CCOCC1)c1cc(-c2ccccc2)on1`: 7.62 µM; `Oc1ccc(CN2CCC3CCCCC3C2)c2cccnc12` (stereo not drawn): 4.8 µM. As to `Cc1cccc(NC(=O)c2cc(-c3ccccc3)on2)n1`, the AC40 was > 38 µM (inactive). Same read-out and setting: to `CC(C)(C)OC(=O)N1CCN(Cc2ccc(O)c3ncccc23)CC1` belongs > 38 µM (inactive); to `c1ccc(-c2nnc(-c3ccccn3)nc2NCC2CCCCC2)cc1`, 1.28 µM; to `c1ccc(-c2nnc(-c3ccccn3)nc2N2CCN(c3ccncc3)CC2)cc1`, 2.35 µM.

As for `c1ccc(-c2nnc(-c3ccccn3)nc2NCC2CC2)cc1`, the AC40 is 2.77 µM.

With `c1ccc(-c2nnc(-c3ccccn3)nc2NCc2ccccn2)cc1`, the AC40 was 8.01 µM. On the same count and under the same terms, to `COc1cccc(CNc2nc(-c3ccccn3)nnc2-c2ccccc2)c1` belongs 1.31 µM; to `Cc1cccc(Nc2nc(-c3ccccn3)nnc2-c2ccccc2)n1`, 1.89 µM. On the same count and under the same terms, to `O=C(NCc1ccccc1)c1cc(-c2ccccc2)on1` belongs > 38 µM (inactive); to `c1ccc(-c2nnc(-c3ccccn3)nc2NCCc2ccccn2)cc1`, 3.14 µM; to `Oc1ccc(CN2CCc3ccccc3C2)c2cccnc12`, 2.32 µM. Still for that read-out and setting: to `Clc1cccc(CNc2nc(-c3ccccn3)nnc2-c2ccccc2)c1` belongs 0.826 µM.

For `O=C(NCCCn1ccnc1)c1cc(-c2ccccc2)on1`, the AC40 was 4.16 µM. Regarding `Cn1c(-c2ccccc2)cnc1Nc1nc(-c2ccccn2)nnc1-c1ccccc1`, the AC40 is 4.17 µM. For `O=C(NCCCO)c1cc(-c2ccccc2)on1`, the AC40 is 5.37 µM. `N#CC1(c2ccccc2)CCN(Cc2ccc(O)c3ncccc23)CC1`: the AC40 is 14.5 µM. Same read-out and setting: to `C[C@H](Nc1nc(-c2ccccn2)nnc1-c1ccccc1)C1CCCCC1` belongs 1.16 µM; to `C[C@@H](Nc1nc(-c2ccccn2)nnc1-c1ccccc1)c1ccccc1`, 1.61 µM. The same measure, in the same setting: next, `c1ccc(CNc2nc(-c3ccccn3)nnc2-c2ccccc2)cc1`: 3.22 µM.

As to `OCCCNc1nc(-c2ccccn2)nnc1-c1ccccc1`, the AC40 is 7.76 µM. The same measure, in the same setting: next, `OCC1CCN(Cc2ccc(O)c3ncccc23)CC1`: 15.9 µM. Still for that read-out and setting: next, `CC1CN(Cc2ccc(O)c3ncccc23)CC(C)O1` (stereo not drawn): 36.6 µM; `Cc1ccccc1CNc1nc(-c2ccccn2)nnc1-c1ccccc1`: 2.08 µM; `O=C(NCCN1CCOCC1)c1cc(-c2ccccc2)on1`: 8.1 µM. As to `CCCCNC(=O)c1cc(-c2ccccc2)on1`, the AC40 was 3.17 µM. As for `OCC1CCN(c2nc(-c3ccccn3)nnc2-c2ccccc2)CC1`, the AC40 is 12.1 µM.
